We go through 20 molecules from ChEMBL document CHEMBL1157305, “Serotonergic activity-guided phytochemical investigation of the roots of Angelica sinensis” (J Nat Prod, 2006).

Structures are written as SMILES.

Experiment [1] addresses T1, 5-hydroxytryptamine receptor 7 (Homo sapiens, UniProt P34969). The experiment in a line: Displacement of [3H]LSD from human recombinant 5HT7 receptor expressed in CHO cells at 100 uM by liquid scintillation counting relative to control. Format: cell-based. The method, boiled down: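 Membranes from confluent human 5-HT7-transfected CHO cells were lysed in hypotonic buffer at 4 °C and homogenized in TEM buffer. Protein was measured by Lowry. Binding used [3H]LSD (5 nM) in 75 mM Tris-HCl, 1.25 mM MgCl2, 1 mM EDTA, pH 7.4, for 1 h at 37 °C. Samples were filtered on PEI-presoaked filters and counted by liquid scintillation. Nonspecific binding was defined with 250 nM 5-HT.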

Experiment [2] addresses T1, 5-hydroxytryptamine receptor 7. Kind of experiment: Displacement of [3H]LSD from human recombinant 5HT7 receptor expressed in CHO cells by liquid scintillation counting. Format: cell-based. Summed up:
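Membranes from confluent CHO cells stably carrying human 5-HT7, grown in Ham's F-12 with 10% FBS. Cells lysed in hypotonic Tris/MgCl2/EDTA buffer at 4 °C, and membranes washed in TEM buffer. Incubated with 5 nM [3H]LSD for 1 h at 37 °C in 75 mM Tris-HCl, 1.25 mM MgCl2, 1 mM EDTA, pH 7.4. Filtered, then counted by scintillation. Nonspecific binding defined with 250 nM 5-HT. IC50 is the concentration giving 50% inhibition of binding.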

T1 sequence (P34969 whole entry): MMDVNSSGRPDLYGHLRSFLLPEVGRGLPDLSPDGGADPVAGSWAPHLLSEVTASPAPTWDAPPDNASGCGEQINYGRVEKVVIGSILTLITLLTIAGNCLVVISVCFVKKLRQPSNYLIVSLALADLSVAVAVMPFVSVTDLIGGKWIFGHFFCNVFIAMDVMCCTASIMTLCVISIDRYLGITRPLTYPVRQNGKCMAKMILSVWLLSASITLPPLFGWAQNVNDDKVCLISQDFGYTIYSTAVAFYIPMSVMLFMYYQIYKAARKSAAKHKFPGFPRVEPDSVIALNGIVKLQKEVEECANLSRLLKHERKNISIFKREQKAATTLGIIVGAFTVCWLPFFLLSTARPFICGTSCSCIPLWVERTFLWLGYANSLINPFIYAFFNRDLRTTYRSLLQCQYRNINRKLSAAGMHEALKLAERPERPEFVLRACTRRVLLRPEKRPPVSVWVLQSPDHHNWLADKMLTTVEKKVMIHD

As for `CC(C)=CCOc1c2occc2cc2ccc(=O)oc12`, the inhibition (in general, the drop in the measured response relative to a control, in per cent) in experiment [1] stood at 57%.
On the same count and under the same terms, the figure for `COc1cc(/C=C/C(=O)O)ccc1O` is 41%.
In the case of `C=C[C@H](O)C#CC#C[C@@H](O)C1OC1CCCCCCC` (stereo not given in full), the inhibition in experiment [1] came out at 36%.
Same read-out and setting: in the case of `CCC/C=C1\OC(=O)C2=C1CCC=C2` it was 33%; in that of `CCC/C=C1\OC(=O)C2=C1CCC(O)C2OC` (stereo not given), 36%; in that of `CCC/C=C1\OC(=O)C2=CC3CCC21[C@]1(OC(=O)c2ccccc21)[C@@H]3CCC` (stereo not given in full), 19%.
Same read-out and setting: the figure for `C/C=C(/C)C(=O)OC(C)CCC1OC(=O)c2ccccc21` (stereo not given) is 21%; for `CCC/C=C1\OC(=O)C23C=CCCCC12C1(OC(=O)c2ccccc21)C3CCC` (stereo not given) it is 24%.
For `CCCCNS(=O)(=O)c1ccccc1`, the inhibition in experiment [1] turned out to be 0%.
For the molecule `COc1cc(C=O)ccc1O`, the inhibition in experiment [1] was determined as 0%.
For the molecule `CC[C@H](/C=C/[C@@H](C)[C@H]1CC[C@H]2[C@@H]3CC=C4C[C@@H](O)CC[C@]4(C)[C@H]3CC[C@]12C)C(C)C`, the inhibition in experiment [1] is 0%.
Turning to `CCCCCCC/C=C\[C@H](O)C#CC#CC(=O)CCOC`, in experiment [2], the IC50 (as a rule, the concentration at which inhibition is half-maximal) was more than 150 µM. Further, in experiment [1], the inhibition is 69%.
With `COc1cc(/C=C/C(=O)OCCc2ccc(O)cc2)ccc1O`, in experiment [2], the 50% inhibitory concentration (IC50) was found to be 47.6 µM. The inhibition in experiment [1] is 71%.
For `C=C[C@@H](O)C#CC#C[C@@H](O)/C=C\CCCCCCC` [FALCARINDIOL] the same measures were 118 µM and 61%.
On to `CC/C=C\C/C=C\C/C=C\CCCCCCCC(=O)OCC(O)COC(=O)CCCCCCCC/C=C\C/C=C\C=C\CC` (stereo not given), for which the inhibition in experiment [1] worked out at 0%.
In the case of `CCC/C=C1\OC(=O)c2ccccc21` [Z-butylidenephthalide], in experiment [2], the IC50 was determined as 127 µM. Besides, the inhibition in experiment [1] worked out at 46%.
Take `COc1cc(/C=C/C(=O)OCC(O)C(OC)c2ccc(O)c(OC)c2)ccc1O` (stereo not given): the inhibition in experiment [1] was found to be 31%.
Consider `CCC/C=C1\OC(=O)C2=C1CC[C@@H](O)[C@@H]2O`, for which, in experiment [1], the inhibition turned out to be 0%.
As for `CCCCCCC/C=C\[C@H](O)C#CC#C[C@@H](O)CC`, in experiment [1], the inhibition came out at 5%.
On to `C=C[C@@H](O)C#CC#C[C@@H](O)/C=C\CCCCCCCCOC(C)=O`, for which, in experiment [2], the IC50 was 118 µM. The inhibition in experiment [1] was found to be 49%.
